Km and Vmax data for two proteins are collected here from ChEMBL document CHEMBL1144404, “Aminoimidazolylmethyluracil analogues as potent inhibitors of thymidine phosphorylase and their bioreductive nitroimidazolyl prodrugs” (J Med Chem, 2005).

Substrate in series [1]: O=c1[nH]c(=O)n([C@H]2C[C@H](O)[C@@H](CO)O2)cc1[N+](=O)[O-]
The experiment in a line: Michaelis-Menten constant against human thymidine phosphorylase. The method, boiled down:
(§1)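 Recombinant human TP expressed in V79 Chinese hamster cells, 0.065 absorbance unit per assay. Continuous spectrophotometric assay at 355 nm, 25 °C, 0.1 M phosphate buffer pH 7.4, 0.2 mL total volume, with 5-nitro-2'-deoxyuridine as substrate; kinetic constants from initial rates.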

Substrate in series [2]: O=c1[nH]c(=O)n([C@H]2C[C@H](O)[C@@H](CO)O2)cc1[N+](=O)[O-]
Briefly: Vmax against human thymidine phosphorylase. The method, boiled down: as §1

Substrate in series [3]: O=c1[nH]c(=O)n([C@H]2C[C@H](O)[C@@H](CO)O2)cc1[N+](=O)[O-]
The experiment in a line: Michaelis-Menten constant against Escherichia coli thymidine phosphorylase. The method, boiled down:
(§2)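 Continuous UV assay at 355 nm and 25 °C in 0.2 mL of 0.1 M potassium phosphate pH 7.4, using recombinant E. coli TP (ca. 0.00883 units per assay) added to start the reaction. Substrate is thymidine or 5-nitro-2'-deoxyuridine; phosphorolysis to 5-nitrouracil followed (εM 13300 M-1 cm-1 for substrate).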

Substrate in series [4]: O=c1[nH]c(=O)n([C@H]2C[C@H](O)[C@@H](CO)O2)cc1[N+](=O)[O-]
Briefly: (§3) Vmax against Escherichia coli thymidine phosphorylase. The method, boiled down:
as §2

Substrate in series [5]: Cc1cn([C@H]2C[C@H](O)[C@@H](CO)O2)c(=O)[nH]c1=O
Described as §3. The procedure, abridged:
as §2

Usually Km stands for the substrate concentration at which the rate is half of its maximum. As usually defined, the Vmax is the top rate of the reaction or transport when substrate is in excess.

B1: Thymidine phosphorylase (Homo sapiens), P19971 (protein)
chain: MAALMTPGTGAPPAPGDFSGEGSQGLPDPSPEPKQLPELIRMKRDGGRLSEADIRGFVAAVVNGSAQGAQIGAMLMAIRLRGMDLEETSVLTQALAQSGQQLEWPEAWRQQLVDKHSTGGVGDKVSLVLAPALAACGCKVPMISGRGLGHTGGTLDKLESIPGFNVIQSPEQMQVLLDQAGCCIVGQSEQLVPADGILYAARDVTATVDSLPLITASILSKKLVEGLSALVVDVKFGGAAVFPNQEQARELAKTLVGVGASLGLRVAAALTAMDKPLGRCVGHALEVEEALLCMDGAGPPDLRDLVTTLGGALLWLSGHAGTQAQGAARVAAALDDGSALGRFERMLAAQGVDPGLARALCSGSPAERRQLLPRAREQEELLAPADGTVELVRALPLALVLHELGAGRSRAGEPLRLGVGAELLVDVGQRLRRGTPWLRVHRDGPALSGPQSRALQEALVLSDRAPFAAPSPFAELVLPPQQ
Regarding B1, in series [1], the Michaelis-Menten constant (Km) came to 160 µM. The Vmax in series [2] is 0.0086 mM/min.

B2: Thymidine phosphorylase (Escherichia coli K-12), P07650 (protein)
chain: MFLAQEIIRKKRDGHALSDEEIRFFINGIRDNTISEGQIAALAMTIFFHDMTMPERVSLTMAMRDSGTVLDWKSLHLNGPIVDKHSTGGVGDVTSLMLGPMVAACGGYIPMISGRGLGHTGGTLDKLESIPGFDIFPDDNRFREIIKDVGVAIIGQTSSLAPADKRFYATRDITATVDSIPLITASILAKKLAEGLDALVMDVKVGSGAFMPTYELSEALAEAIVGVANGAGVRTTALLTDMNQVLASSAGNAVEVREAVQFLTGEYRNPRLFDVTMALCVEMLISGKLAKDDAEARAKLQAVLDNGKAAEVFGRMVAAQKGPTDFVENYAKYLPTAMLTKAVYADTEGFVSEMDTRALGMAVVAMGGGRRQASDTIDYSVGFTDMARLGDQVDGQRPLAVIHAKDENNWQEAAKAVKAAIKLADKAPESTPTVYRRISE
On to B2, for which, in series [3], the Michaelis constant (Km) was found to be 230 µM. Moreover, the results for the Vmax in series [4] and in series [5] were 0.013 mM/min and 1.15 mM/min, respectively.
